# Screening results: PubChem, several laboratories
# Rows were chosen to be rich in hits. Some 2.7% of all compounds tested hit in one or more screens of this group.
# PREPL inh = PREPL enzyme inhibitors, primary screen, biochemical, fluorescence polarization | recombinant PREPL, fluorescence polarization activity-based probe | inhibition, % at 5.96 µM | Prolyl endopeptidase-like (Homo sapiens), Q4J6C6 | actives 0.68% (n = 320,000);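 note: 0% = enzyme with DMSO and 100% = wells lacking enzyme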
# MC4R antagonist = MC4R antagonists of cAMP signaling, primary screen, cell-based, TR-FRET, antagonist arm of biased-ligand search. actives 0.48% (n = 360,000). MC4R-expressing cells, MTII-stimulated cAMP, LANCE TR-FRET. AID 540295, 2011. Melanocortin receptor 4 (Homo sapiens), P32245. inhibition, % at 6.5 µM;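 active = inhibition above its plate's cutoff, the mean of tested wells on that plate plus 3 SD, cut at about 29% in these data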;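 note: 0% = Melanotan II alone and 100% = Melanotan II plus saturating MCL0020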
#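 Assay system: U2OS-MC4R stable cell line; Also added: Melanotan II; Technique: Eu-cAMP/anti-cAMP TR-FRET, emission 671 nm; Times: 30-min compound, 1-h challenge, 1-h detection, room temperature.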
# NTR1 ag = agonists of human NTR1, primary screen, imaging, U2OS cells, beta-arrestin-GFP, high content. Neurotensin receptor type 1 (Homo sapiens), P30989. NTR1-U2OS beta-arrestin-GFP spot imaging, agonist mode. activation, % at 20 µM. actives 0.17% (n = 330,000);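 active = activation at or above 40% of the spot to cytoplasm intensity ratio, with at least 20 cells analyzed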;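 note: 0% = DMSO without peptide and 100% = 100 nM NTR1 peptide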
# Target sequence (P30989 whole entry, looked up): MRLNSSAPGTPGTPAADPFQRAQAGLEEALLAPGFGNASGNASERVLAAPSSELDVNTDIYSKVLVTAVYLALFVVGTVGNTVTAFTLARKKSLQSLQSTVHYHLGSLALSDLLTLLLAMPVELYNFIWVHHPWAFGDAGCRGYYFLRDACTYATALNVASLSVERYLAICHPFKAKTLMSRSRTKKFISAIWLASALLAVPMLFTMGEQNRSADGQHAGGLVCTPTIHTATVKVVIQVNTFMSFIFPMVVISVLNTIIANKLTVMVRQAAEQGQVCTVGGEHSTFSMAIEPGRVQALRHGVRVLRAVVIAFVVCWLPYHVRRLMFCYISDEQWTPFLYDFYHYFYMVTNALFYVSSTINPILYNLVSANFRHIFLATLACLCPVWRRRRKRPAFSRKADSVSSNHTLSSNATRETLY
# Hep lipid drop = inhibitors of hepatocyte lipid droplet formation, primary screen, imaging, high-throughput imaging, BODIPY stain | AML12 mouse hepatocytes, oleate lipid droplets | inhibition, % at 6.5 µM | actives 0.4% (n = 240,000) | AID 1656, 2009;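 active = lipid droplet intensity inhibited by at least 50%, with more than 500 cells counted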
#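 Assay system: AML12 hepatocytes (mouse) / Also added: 100 µM oleic acid challenge / Times: overnight treatment with compound plus oleate / Detection: high-content imaging of BODIPY-stained droplets and DAPI nuclei / Evaluation: % inhibition of lipid droplet signal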
# m5-HT2A agonist = mouse Htr2a agonists via beta-arrestin recruitment, primary screen, cell-based, luminescence; CHO-K1 mHTR2A beta-arrestin complementation; percent of 30 µM serotonin response; activation, % at 7.6 µM; AID 624169, 2012; actives 0.66% (n = 360,000); 5-hydroxytryptamine receptor 2A (Mus musculus), P35363;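 active = activation above a run cutoff, the mean activation of all tested compounds plus 3 SD, cut at about 14% in these data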;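 note: 0% = plate median of compound wells and 100% = 30 µM serotonin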
# MC4R barr agon = MC4R agonists recruiting beta-arrestin, primary screen, cell-based, luminescence, agonist arm of biased-ligand search; activation, % at 8.9 µM; actives 0.98% (n = 360,000); Melanocortin receptor 4 (Homo sapiens), P32245; U2OS MC4R beta-arrestin complementation; percent of melanotan II response, DMSO zero;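 active = activation above a per-plate cutoff, the mean activation of sample wells on that plate plus 3 SD, cut at about 8% in these data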
# PREPL inh cf = human PREPL enzyme inhibitors, confirmation, biochemical, fluorescence polarization; actives 67% (n = 2,000); inhibition, % at 5.96 µM; shares compounds with PREPL inh; recombinant PREPL, fluorescence polarization activity probe; AID 2803, 2010;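 note: 0% = protein with DMSO and 100% = wells lacking protein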
# * marks the source's active call; other numbers are inactive results; . = no result given. Cut-off read from the data, not from the text of the source, unless noted: active = inhibition above about 43%; inactive = the rest.
SMILES,PREPL inh,MC4R antagonist,NTR1 ag,Hep lipid drop,m5-HT2A agonist,MC4R barr agon,PREPL inh cf
O=[N+]([O-])c1ccc(CN2CCN(c3ccc([N+](=O)[O-])cc3)CC2)cc1,45*,14,1,0,-2,-2,51*
CCN1/C(=C/c2cccc[n+]2C)Sc2ccc(OC)cc21,48*,12,-2,-47,4,-1,46*
COc1ccc2c(c1)C(c1cccs1)=NNC(c1ccncc1)=N2,-35,10,2,0,3,-1,.
NS(=O)(=O)c1ccc(CCN=Cc2ccccc2O)cc1,-2,19,1,-21,1,0,.
O=C(O)c1ccccc1NS(=O)(=O)c1ccc(NN=Cc2ccccc2F)c([N+](=O)[O-])c1,55*,5,1,.,6,-1,56*
Nc1nnc(SCC(=O)c2ccc([N+](=O)[O-])cc2)s1,13,4,5,13,-1,0,.
CN1CCN(C(=O)c2cc3ccccc3oc2=O)CC1,0,7,2,.,6,-1,.
CCn1c(O)c(/C=N/N=C/c2ccccc2)c2ccc(C3=NNC(=O)CC3)cc21,72*,3,8,20,-3,5,65*
COc1ccc(S(=O)(=O)N2CCN(C(=O)c3ccc(COc4ccccc4)o3)CC2)cc1,.,-4,.,.,-2,0,.
COc1ccc(C(=O)N2CCc3cc(OC)c(OC)cc3C2)cc1OC,4,6,0,.,2,-1,.
N#CNC(=Nc1cccc(F)c1)SCc1ccccc1F,9,0,2,35,-2,-2,.
COc1cc(-c2cc(NC=O)c3ncc(-c4ccc(F)cc4)n3c2)cc(OC)c1OC,.,-21,.,.,-4,6,.
CC(C)CN(C(=O)c1ccc2c(c1)OCCO2)c1c(N)n(Cc2ccccc2)c(=O)[nH]c1=O,9,13,0,.,6,-1,.
COCC(=O)OC/C(O)=C(\C#N)c1nc2ccccc2[nH]1,8,10,1,-21,0,0,.
COc1ccccc1-c1cc(C(F)(F)F)c(C#N)c(=O)[nH]1,19,7,1,4,3,1,.
CC(C)(C)NC(=O)Cn1c(=O)oc2cc(S(=O)(=O)N3CCc4ccccc43)ccc21,-3,11,-2,.,-11,0,.
CC1=C(C(N)=O)C(c2ccc(Cl)cc2)NC(=O)N1 (configuration not stated),13,4,-2,.,0,-1,.
CNc1oc(-c2ccccc2Cl)nc1P(=O)(c1ccccc1)c1ccccc1,44*,6,19,-13,13,-1,55*
O=C1NC(Cc2c[nH]c3ccccc23)C(=O)N1Cc1ccc(CN2C(=O)NC(Cc3c[nH]c4ccccc34)C2=O)cc1 (configuration not stated),76*,-2,6,.,-2,-2,57*
C#CCOCCOCCOCCNc1nc(N2CCN(C(=O)CCCCCCCCCCNC(=O)[C@@H](CCC(=O)O)n3cc(CCCCCN)nn3)CC2)nc(N2CCN(C(=O)CCCCCCCCCCNC(=O)[C@H](CO)n3cc(CCCCCN)nn3)CC2)n1,46*,3,0,.,4,1,31
CC(C)(C)NC(=O)CSC(=Nc1cccc(F)c1)NC#N,64*,-2,1,.,-5,1,3
NNC(=O)c1oc2nc(-c3ccco3)cc(-c3ccco3)c2c1N,47*,4,1,0,4,-1,57*
CCC[C@@H](CN1CCC[C@H]1CN1C(N)=NC[C@@H]1Cc1ccccc1)N1C[C@@H](Cc2ccccc2)N(CCCC2CCCC2)C1=N,42,9,-1,.,-13,2,.
Cc1cc(NCc2ccccn2)n2ncc(-c3ccc(Cl)cc3)c2n1,49*,-1,9,.,0,-4,36
